Test results from ChEMBL document CHEMBL2040768, “Synthesis, antimicrobial and cytotoxic activities of sulfone linked bis heterocycles” (Eur J Med Chem, 2012).
Calls of active or inactive are those of the source. The calls are words filed in the database; no cut-off is given here.

Columns and labels:
Bacillus subtilis [1] = assay: Antibacterial activity against Bacillus subtilis at 50 ug/ml after 24 hrs by agar well diffusion method; assay type: functional; details: for zone of inhibition at 50 µg/mL: read-out: DIZ
How it was run: (§1)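 Agar well diffusion. Nutrient plates swabbed with 24 h broth culture of the bacterium; 6 mm wells bored and loaded with DMSO solutions of compound (wells at 50 and 100 per well). Chloramphenicol positive control, DMSO negative control. Plates held 37 °C, 24 h; inhibition zone diameter (mm) measured, mean of duplicates.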

Pseudomonas aeruginosa [2] = assay: Antibacterial activity against Pseudomonas aeruginosa at 100 ug/ml after 24 hrs by agar well diffusion method; assay type: functional; details: for zone of inhibition at 100 µg/mL: read-out: DIZ; how it was run: as §1
Aspergillus niger [3] = assay: Antifungal activity against Aspergillus niger at 50 ug/ml after 48 hrs by agar well diffusion method; assay type: functional; details: for zone of inhibition at 50 µg/mL: read-out: DIZ
How it was run: (§2)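 Fungal agar well diffusion. Plates swabbed with fungal culture, 6 mm wells filled with DMSO solutions of compound (50 and 100 per well). Ketoconazole positive and DMSO negative controls. Plates incubated 28 °C for 48 h; zone of inhibition diameter (mm) read, average of duplicates.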

Aspergillus niger [4] = assay: Antifungal activity against Aspergillus niger at 100 ug/ml after 48 hrs by agar well diffusion method; assay type: functional; details: for zone of inhibition at 100 µg/mL: read-out: DIZ; how it was run: as §2
Bacillus subtilis [5] = assay: Antibacterial activity against Bacillus subtilis at 100 ug/ml after 24 hrs by agar well diffusion method; assay type: functional; details: for zone of inhibition at 100 µg/mL: read-out: DIZ; how it was run: as §1
Klebsiella pneumoniae [6] = assay: Antibacterial activity against Klebsiella pneumoniae at 50 ug/ml after 24 hrs by agar well diffusion method; assay type: functional; details: for zone of inhibition at 50 µg/mL: read-out: DIZ; how it was run: as §1
Penicillium chrysogenum [7] = assay: Antifungal activity against Penicillium chrysogenum at 100 ug/ml after 48 hrs by agar well diffusion method; assay type: functional; details: for zone of inhibition at 100 µg/mL: read-out: DIZ; how it was run: as §2
Klebsiella pneumoniae [8] = assay: Antibacterial activity against Klebsiella pneumoniae at 100 ug/ml after 24 hrs by agar well diffusion method; assay type: functional; details: for zone of inhibition at 100 µg/mL: read-out: DIZ; how it was run: as §1
Penicillium chrysogenum [9] = assay: Antifungal activity against Penicillium chrysogenum at 50 ug/ml after 48 hrs by agar well diffusion method; assay type: functional; details: for zone of inhibition at 50 µg/mL: read-out: DIZ; how it was run: as §2
Pseudomonas aeruginosa [10] = assay: Antibacterial activity against Pseudomonas aeruginosa at 50 ug/ml after 24 hrs by agar well diffusion method; assay type: functional; details: for zone of inhibition at 50 µg/mL: read-out: DIZ; how it was run: as §1
A549 = assay: Cytotoxicity against human A549 cells up to 0.2 mM after 72 hrs by MTT assay
Staphylococcus aureus [11] = assay: Antibacterial activity against Staphylococcus aureus at 100 ug/ml after 24 hrs by agar well diffusion method; assay type: functional; details: for zone of inhibition at 100 µg/mL: read-out: DIZ; how it was run: as §1
Staphylococcus aureus [12] = assay: Antibacterial activity against Staphylococcus aureus at 50 ug/ml after 24 hrs by agar well diffusion method; assay type: functional; details: for zone of inhibition at 50 µg/mL: read-out: DIZ; how it was run: as §1

Compound | zone of inhibition at 50 µg/mL (Bacillus subtilis [1]) [mm] | zone of inhibition at 100 µg/mL (Pseudomonas aeruginosa [2]) [mm] | zone of inhibition at 50 µg/mL (Aspergillus niger [3]) [mm] | zone of inhibition at 100 µg/mL (Aspergillus niger [4]) [mm] | zone of inhibition at 100 µg/mL (Bacillus subtilis [5]) [mm] | zone of inhibition at 50 µg/mL (Klebsiella pneumoniae [6]) [mm] | zone of inhibition at 100 µg/mL (Penicillium chrysogenum [7]) [mm] | zone of inhibition at 100 µg/mL (Klebsiella pneumoniae [8]) [mm] | zone of inhibition at 50 µg/mL (Penicillium chrysogenum [9]) [mm] | zone of inhibition at 50 µg/mL (Pseudomonas aeruginosa [10]) [mm] | Activity (A549) | zone of inhibition at 100 µg/mL (Staphylococcus aureus [11]) [mm] | zone of inhibition at 50 µg/mL (Staphylococcus aureus [12]) [mm] | also measured
Nn1c(CS(=O)(=O)Nc2ccccc2)nnc1CS(=O)(=O)c1c[nH]cc1S(=O)(=O)c1ccccc1 | 20 | 16 | 18 | 20 | 22 | 22 | 22 | 24 | 19 | 15 | inactive | 19 | 17 | –
Cc1ccc(NS(=O)(=O)Cc2nnc(CS(=O)(=O)C3CNN=C3S(=O)(=O)c3ccc(C)cc3)s2)cc1 (stereo not given) | 14 | 13 | 11 | 14 | 16 | 16 | 16 | 18 | 13 | 11 | inactive | 13 | 11 | –
O=S(=O)(Cc1nnc(CS(=O)(=O)c2c[nH]nc2S(=O)(=O)c2ccc(Cl)cc2)s1)Nc1ccc(Cl)cc1 | 28 | 26 | 30 | 32 | 31 | 30 | 34 | 33 | 31 | 24 | inactive | 29 | 27 | –
O=S(=O)(Cc1nnc(CS(=O)(=O)c2c[nH]nc2S(=O)(=O)c2ccccc2)s1)Nc1ccccc1 | 15 | 12 | 15 | 17 | 17 | 14 | 19 | 16 | 16 | 10 | inactive | 17 | 16 | –
Nn1c(CS(=O)(=O)Nc2ccc(Cl)cc2)nnc1CS(=O)(=O)C1CNN=C1S(=O)(=O)c1ccc(Cl)cc1 (stereo not given) | 24 | 24 | 28 | 30 | 27 | 28 | 32 | 30 | 29 | 21 | inactive | 27 | 25 | –
Nn1c(CS(=O)(=O)/C=C/S(=O)(=O)c2ccccc2)nnc1CS(=O)(=O)Nc1ccccc1 | 24 | 18 | 21 | 24 | 26 | 26 | 26 | 28 | 23 | 17 | inactive | 23 | 21 | –
O=S(=O)(Cc1nnc(CS(=O)(=O)C2CNN=C2S(=O)(=O)c2ccc(Cl)cc2)s1)Nc1ccc(Cl)cc1 (stereo not given) | 25 | 23 | 28 | 29 | 26 | 25 | 31 | 28 | 28 | 22 | inactive | 27 | 24 | –
O=S(=O)(Cc1nnc(CS(=O)(=O)C2CNN=C2S(=O)(=O)c2ccccc2)o1)Nc1ccccc1 (stereo not given) | – | – | – | – | – | – | – | – | – | – | inactive | – | – | diameter of the inhibition zone (DIZ) (Bacillus subtilis [1]): inactive; diameter of the inhibition zone (DIZ) (Pseudomonas aeruginosa [2]): inactive; diameter of the inhibition zone (DIZ) (Aspergillus niger [3]): inactive; diameter of the inhibition zone (DIZ) (Aspergillus niger [4]): inactive; diameter of the inhibition zone (DIZ) (Bacillus subtilis [5]): inactive; diameter of the inhibition zone (DIZ) (Klebsiella pneumoniae [6]): inactive; diameter of the inhibition zone (DIZ) (Penicillium chrysogenum [7]): inactive; diameter of the inhibition zone (DIZ) (Klebsiella pneumoniae [8]): inactive; diameter of the inhibition zone (DIZ) (Penicillium chrysogenum [9]): inactive; diameter of the inhibition zone (DIZ) (Pseudomonas aeruginosa [10]): inactive; diameter of the inhibition zone (DIZ) (Staphylococcus aureus [11]): inactive; diameter of the inhibition zone (DIZ) (Staphylococcus aureus [12]): inactive
Cc1ccc(NS(=O)(=O)Cc2nnc(CS(=O)(=O)c3c[nH]nc3S(=O)(=O)c3ccc(C)cc3)s2)cc1 | 10 | 11 | 10 | 13 | 13 | 13 | 13 | 15 | 11 | 8 | inactive | 14 | 12 | –
Cc1ccc(NS(=O)(=O)Cc2nnc(CS(=O)(=O)C3CNN=C3S(=O)(=O)c3ccc(C)cc3)n2N)cc1 (stereo not given) | 16 | 15 | 13 | 16 | 18 | 18 | 18 | 20 | 15 | 12 | inactive | 15 | 13 | –
O=S(=O)(Cc1nnc(CS(=O)(=O)c2c[nH]cc2S(=O)(=O)c2ccc(Cl)cc2)o1)Nc1ccc(Cl)cc1 | 17 | 20 | 21 | 24 | 21 | 23 | 26 | 25 | 22 | 18 | inactive | 20 | 18 | –
Cc1ccc(NS(=O)(=O)Cc2nnc(CS(=O)(=O)c3c[nH]cc3S(=O)(=O)c3ccc(C)cc3)o2)cc1 | – | – | – | – | – | – | – | – | – | – | inactive | – | – | diameter of the inhibition zone (DIZ) (Bacillus subtilis [1]): inactive; diameter of the inhibition zone (DIZ) (Pseudomonas aeruginosa [2]): inactive; diameter of the inhibition zone (DIZ) (Aspergillus niger [3]): inactive; diameter of the inhibition zone (DIZ) (Aspergillus niger [4]): inactive; diameter of the inhibition zone (DIZ) (Bacillus subtilis [5]): inactive; diameter of the inhibition zone (DIZ) (Klebsiella pneumoniae [6]): inactive; diameter of the inhibition zone (DIZ) (Penicillium chrysogenum [7]): inactive; diameter of the inhibition zone (DIZ) (Klebsiella pneumoniae [8]): inactive; diameter of the inhibition zone (DIZ) (Penicillium chrysogenum [9]): inactive; diameter of the inhibition zone (DIZ) (Pseudomonas aeruginosa [10]): inactive; diameter of the inhibition zone (DIZ) (Staphylococcus aureus [11]): inactive; diameter of the inhibition zone (DIZ) (Staphylococcus aureus [12]): inactive
Cc1ccc(NS(=O)(=O)Cc2nnc(CS(=O)(=O)/C=C/S(=O)(=O)c3ccc(C)cc3)s2)cc1 | 21 | 16 | 18 | 21 | 23 | 23 | 23 | 25 | 20 | 14 | inactive | 20 | 18 | –
Cc1ccc(NS(=O)(=O)Cc2nnc(CS(=O)(=O)C3CNN=C3S(=O)(=O)c3ccc(C)cc3)o2)cc1 (stereo not given) | – | – | – | – | – | – | – | – | – | – | inactive | – | – | diameter of the inhibition zone (DIZ) (Bacillus subtilis [1]): inactive; diameter of the inhibition zone (DIZ) (Pseudomonas aeruginosa [2]): inactive; diameter of the inhibition zone (DIZ) (Aspergillus niger [3]): inactive; diameter of the inhibition zone (DIZ) (Aspergillus niger [4]): inactive; diameter of the inhibition zone (DIZ) (Bacillus subtilis [5]): inactive; diameter of the inhibition zone (DIZ) (Klebsiella pneumoniae [6]): inactive; diameter of the inhibition zone (DIZ) (Penicillium chrysogenum [7]): inactive; diameter of the inhibition zone (DIZ) (Klebsiella pneumoniae [8]): inactive; diameter of the inhibition zone (DIZ) (Penicillium chrysogenum [9]): inactive; diameter of the inhibition zone (DIZ) (Pseudomonas aeruginosa [10]): inactive; diameter of the inhibition zone (DIZ) (Staphylococcus aureus [11]): inactive; diameter of the inhibition zone (DIZ) (Staphylococcus aureus [12]): inactive
Cc1ccc(NS(=O)(=O)Cc2nnc(CS(=O)(=O)/C=C/S(=O)(=O)c3ccc(C)cc3)n2N)cc1 | 23 | 17 | 19 | 23 | 25 | 25 | 25 | 27 | 22 | 15 | inactive | 22 | 20 | –
